Results: ChEMBL document CHEMBL1153087, “Synthesis of 4-thiophen-2'-yl-1,4-dihydropyridines as potentiators of the CFTR chloride channel” (Bioorg Med Chem, 2009)
Calls of active or inactive are those of the source. No cut-off for these calls is given here.

How the values were obtained:
Assay type in all cases: cell-based
[1] = Binding affinity to CFTR deltaF508 mutant expressed in FRT cells coexpressing halide sensitive YFP-H148Q/I152L mutant protein by iodide influx assay
Summary of the method: (§1)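 FRT cells stably co-expressing ΔF508-CFTR and YFP-H148Q/I152L, held 20–24 h at 27 °C and assayed 48 h after plating. PBS wash, then 30 min with forskolin plus compound. 14-s YFP read (ex 500, em 535 nm) around iodide injection (100 mM final). Initial slope dF/dt extrapolated by exponential fit of final 10 s. Dose–response Hill fit gave apparent Kd and maximal effect.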

[2] = molecular target: Voltage-gated L-type calcium channel (Rattus norvegicus, UniProt P22002+Q02485+P27732); test: Inhibition of L-VDCC in rat H9C2 cells assessed as effect on calcium level by Fluo-4 fluorescence assay
FRT = test: Potentiation of CFTR deltaF508 mutant expressed in FRT cells coexpressing halide sensitive YFP-H148Q/I152L mutant protein assessed as channel activation by iodide influx assay; summary of the method: as §1

Row | inhibition (INH) [2] | Compound | Kd [1] [µM] | pKd [1] | Activity (FRT)
1 | Active | CCOC(=O)C1=C(C)NC(C)=C(C(=O)OCc2ccccc2)C1c1sccc1SCC(=O)OC (stereo unspecified) | 0.3 | 6.52 | 
2 |  | C=CCOC(=O)C1=C(C)NC(C)=C(C(=O)OCC=C)C1c1sccc1C | 1 | 6 | Active
3 | Not Active | COC(=O)C1=C(C)NC(C)=C(C(=O)OC)C1c1ccc(C)o1 | 6 | 5.22 | Active
4 |  | C=CCOC(=O)C1=C(C)NC(C)=C(C(=O)OCC=C)C1c1sccc1SCC(=O)OC | 1.3 | 5.89 | Active
5 |  | COC(=O)CSc1ccsc1C1C(C(=O)OCc2ccccc2)=C(C)NC(C)=C1C(=O)OCc1ccccc1 | 0.3 |  | Active
6 |  | CC1=C(C(=O)OCc2ccccc2)C(c2ccc([N+](=O)[O-])s2)C(C(=O)OCc2ccccc2)=C(C)N1 | 13.1 | 4.88 | 
7 |  | COC(=O)C1=C(C)NC(C)=C(C(=O)OC)C1c1ccc([N+](=O)[O-])s1 | 8.3 |  | Active
8 |  | COC(=O)C1=C(C)NC(C)=C(C(=O)OC)C1c1sccc1C | 3.1 | 5.51 | inactive
9 |  | O=c1c(-c2ccc(O)cc2)coc2cc(O)cc(O)c12 [GENISTEIN] | 16.7 |  | 
10 |  | CC1=C(C(=O)OCc2ccccc2)C(c2cc(-c3ccccc3)cs2)C(C(=O)OCc2ccccc2)=C(C)N1 | 16.5 | 4.8 | Active
11 | Not Active | COC(=O)C1=C(C)NC(C)=C(C(=O)OC)C1c1cccs1 | 9.5 | 5.02 | 
12 | Not Active | COC(=O)C1=C(C)NC(C)=C(C(=O)OC)C1c1ccc(C)s1 | 6 | 5.22 | Active
13 |  | C=CCOC(=O)C1=C(C)NC(C)=C(C(=O)OCC=C)C1c1ccc([N+](=O)[O-])s1 | 3.8 |  | 
14 |  | CCOC(=O)C1=C(C)NC(C)=C(C(=O)OCC)C1c1sccc1C | 5.7 | 5.24 | 
15 |  | C=CCOC(=O)C1=C(C)NC(C)=C(C(=O)OCC=C)C1c1cc(-c2ccccc2)cs1 | 1.5 | 5.82 | Active
16 | Active | C=CCOC(=O)C1=C(C)NC(C)=C(C(=O)OCC)C1c1sccc1SCC(=O)OC (stereo unspecified) | 1.9 | 5.72 | 
17 | Active | C=CCOC(=O)C1=C(C)NC(C)=C(C(=O)OCC)C1c1sccc1C (stereo unspecified) | 0.3 | 6.52 | 
18 |  | CC1=C(C(=O)OCc2ccccc2)C(c2sccc2C)C(C(=O)OCc2ccccc2)=C(C)N1 | 0.7 | 6.15 | Active
19 | Active | CCOC(=O)C1=C(C)NC(C)=C(C(=O)OCc2ccccc2)C1c1sccc1C (stereo unspecified) | 0.5 | 6.3 | 
